Laboratory results taken from ChEMBL document CHEMBL1125483, “Novel inhibitors of prolyl 4-hydroxylase. 3. Inhibition by the substrate analogue N-oxaloglycine and its derivatives” (J Med Chem, 1992).

Legend:
[1] = target: Prolyl 4-hydroxylase subunit alpha-1 (Rattus norvegicus) (UniProt P54001); test: Compound was evaluated for the inhibition of prolyl 4-hydroxylase at 100 ug/mL
[2] = target: Prolyl 4-hydroxylase subunit alpha-1 (Rattus norvegicus) (UniProt P54001); test: Compound was evaluated for the inhibition of prolyl 4-hydroxylase at 50 ug/mL
[3] = target: T1, Prolyl 4-hydroxylase subunit alpha-1 (Rattus norvegicus, UniProt P54001); test: (§1) Compound was evaluated for the inhibition of prolyl 4-hydroxylase
How it was run: (§2)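 Prolyl 4-hydroxylase activity was measured with an indirect assay that follows the conversion of labelled 2-ketoglutarate cosubstrate into labelled succinate. Each point was run in duplicate. IC50 was obtained by interpolation from six-point dose-response curves.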

[4] = target: T1, Prolyl 4-hydroxylase subunit alpha-1; test: Inhibitory activity against prolyl 4-hydroxylase
How it was run: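 Indirect radiometric assay: conversion of labelled cofactor 2-ketoglutarate into labelled succinate measured. Each point in duplicate; IC50 interpolated from six-point dose-response curves.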

[5] = target: Prolyl 4-hydroxylase subunit alpha-1 (Rattus norvegicus) (UniProt P54001); test: Compound was evaluated for the inhibition of prolyl 4-hydroxylase at 100 ug/mL
[6] = target: Prolyl 4-hydroxylase subunit alpha-1 (Rattus norvegicus) (UniProt P54001); test: as §1; conditions: concentration not given here; how it was run: as §2
[7] = target: T1, Prolyl 4-hydroxylase subunit alpha-1; test: Compound was evaluated for the inhibition of prolyl 4-hydroxylase

Chain of Prolyl 4-hydroxylase subunit alpha-1 (Rattus norvegicus) (P54001 whole entry): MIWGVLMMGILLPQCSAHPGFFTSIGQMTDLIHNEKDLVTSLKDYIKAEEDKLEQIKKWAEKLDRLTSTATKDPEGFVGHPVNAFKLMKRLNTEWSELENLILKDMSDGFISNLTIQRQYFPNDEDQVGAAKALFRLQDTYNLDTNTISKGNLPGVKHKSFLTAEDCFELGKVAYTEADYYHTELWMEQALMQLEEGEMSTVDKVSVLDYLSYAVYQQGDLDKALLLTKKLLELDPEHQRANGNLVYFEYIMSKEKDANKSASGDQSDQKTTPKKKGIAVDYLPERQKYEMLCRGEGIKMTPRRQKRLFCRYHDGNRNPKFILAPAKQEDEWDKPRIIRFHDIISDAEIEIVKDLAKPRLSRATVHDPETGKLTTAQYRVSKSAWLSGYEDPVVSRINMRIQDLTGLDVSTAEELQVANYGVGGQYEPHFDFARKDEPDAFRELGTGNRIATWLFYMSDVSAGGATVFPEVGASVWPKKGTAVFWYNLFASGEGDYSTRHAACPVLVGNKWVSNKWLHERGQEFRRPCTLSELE
T1 sequence (P54001 whole entry): as above

| SMILES | inhibition [2] | IC50 [3] | also measured |
| --- | --- | --- | --- |
| CSCCC(NC(=O)C(=O)O)C(=O)O (stereo not drawn) |  |  | inhibition [1]: 9% |
| CN(CC(=O)O)C(=O)C(=O)O | 10% |  |  |
| O=C(O)CNC(=O)C(=O)O [N-OXALYLGLYCINE] |  | 2.89 µM | Ki [3]: 540 nM |
| O=C(O)c1ccc(C(=O)O)nc1 [PYRIDINE-2,5-DICARBOXYLIC ACID] |  | 5.18 µM | Ki [4]: 800 nM |
| O=C(O)C(=O)N1CCCC1C(=O)O (stereo not drawn) | 10% |  |  |
| O=C(O)C(=O)NC(Cc1ccccc1)C(=O)O (stereo not drawn) | 18% |  |  |
| CCOc1ccc(NC(=O)CNC(=O)C(=O)O)cc1 | 16% |  |  |
| O=C(O)C(=O)Nc1ccc(C(=O)O)cc1 |  |  | inhibition [5]: 9% |
| CC(C)(NC(=O)C(=O)O)C(=O)O | 26% |  |  |
| O=C(O)CCNC(=O)C(=O)O |  |  | inhibition [6]: 24% |
| CC(C)CC(NC(=O)C(=O)O)C(=O)O (stereo not drawn) | 16% |  |  |
| C[C@H](NC(=O)C(=O)O)C(=O)O |  | 38.2 µM |  |
| C[C@@H](NC(=O)C(=O)O)C(=O)O |  |  | IC50 [7]: 621 µM |
| CS(=O)(=O)NC(=O)CNC(=O)C(=O)O |  | 414 µM |  |
| O=C(CNC(=O)C(=O)O)NS(=O)(=O)c1ccccc1 | 34% |  |  |
| CC(NC(=O)C(=O)O)C(=O)O (stereo not drawn) |  | 90.7 µM |  |
